Shown are actives, neighbours in structure and some others; about 2.7% of the full set was active somewhere.
PRMT1 inh – PRMT1 (human) inhibition, primary screen; Q99873; recombinant PRMT1, activity-based probe fluorescence polarization; inhibition, % at 2.79 µM; actives 1.3% (n = 370,000); AID 652257;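 active = inhibition above about 21% made by adding two undisclosed values, limit read from the data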
SIAE inh – blocks human sialic acid acetylesterase | actives 0.69% (n = 370,000) | SIAE FP-Rh probe binding, fluorescence polarization | inhibition, % at 9.66 µM;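 active = inhibition above a cutoff: mean of compounds within the control limits plus 3 SD of those, cut at about 17% in these data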;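 also: 0% = plate median of compound wells and 100% = probe without SIAE protein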
mABHD4 FP – inhibitors of mouse ABHD4. Q8VD66. purified mABHD4, FP-Rh probe fluorescence polarization. inhibition, % at 8.92 µM. actives 0.54% (n = 370,000). AID 720543;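 active = inhibition exceeding the mean over every tested compound plus 3 SD, cut at about 30% in these data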;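 also: 0% = plate median of compound wells and 100% = S159A mutant with DMSO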
Target sequence (Q8VD66 whole entry, looked up): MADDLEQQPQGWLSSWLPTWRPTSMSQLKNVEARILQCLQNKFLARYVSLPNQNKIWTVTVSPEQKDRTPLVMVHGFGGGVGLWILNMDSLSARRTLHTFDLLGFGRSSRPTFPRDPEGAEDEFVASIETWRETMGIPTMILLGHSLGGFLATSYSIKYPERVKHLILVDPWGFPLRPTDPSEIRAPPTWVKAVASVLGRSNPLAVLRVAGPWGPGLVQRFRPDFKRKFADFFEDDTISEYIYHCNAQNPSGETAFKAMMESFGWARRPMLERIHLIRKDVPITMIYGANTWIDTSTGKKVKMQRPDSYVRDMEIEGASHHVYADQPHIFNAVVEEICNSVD
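Test system: mABHD4 protein; Read-out basis: % inhibition; Incubation: 45 min + 60 min at 25 °C; Repeats: single replicate; Technique: fluorescence polarization with parallel and perpendicular emission, 525/598 nm; Compound: 8.92 µM, single dose; Benchmarks: full inhibition S159A mutant plus DMSO, zero as sample-well median.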
HTRA1 inhibitor – HTRA1 (human) protease inhibition; Q92743; recombinant HTRA1, FP-rhodamine activity-based probe, fluorescence polarization; inhibition, % at 5.96 µM; actives 0.5% (n = 340,000); in the data active = inhibition above about 36%;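 also: 0% = enzyme with DMSO and 100% = wells lacking enzyme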
TCR-CD3 inh – inhibitors of human TCR-CD3 interaction; inhibition, % at 9.4 µM; AID 651800; TAMRA-labeled TCR probe fluorescence, biochemical; actives 0.37% (n = 360,000); in the data active = inhibition above about 19%;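 also: recombinant mutant TCR 2C K166C tagged with TAMRA read by polarization; 0% = receptor in buffer alone and 100% = receptor with positive control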
SIAE inh conf – human SIAE inhibition, confirmation. actives 13% (n = 2,300). inhibition, % at 9.66 µM. SIAE FP-Rh activity-based probe, fluorescence polarization. AID 1117263. shares compounds with SIAE inh;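 active = mean inhibition of the replicates above the hit cutoff set in the primary screen, cut at about 17% in these data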;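 also: 0% = SIAE with DMSO and probe and 100% = probe without SIAE; inhibitors lower polarization as more probe stays unbound to SIAE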
* = called active by the depositor; nt = no result shown.

SMILES	PRMT1 inh	SIAE inh	mABHD4 FP	HTRA1 inhibitor	TCR-CD3 inh	SIAE inh conf
CCC(=O)c1ccc(OCc2ccc(C(=O)c3ccccc3)cc2)cc1	0.0	-6.6	2.1	-0.7	1.1	nt
Cc1ccccc1OCCC(=O)OCC(=O)N(C)c1c(N)n(Cc2ccccc2)c(=O)[nH]c1=O	0.0	0.7	-3.9	-6.1	2.9	nt
CCOC(=O)N/N=C/c1ccc(N(CC)CC)cc1O	-0.9	17.9*	6.6	0.3	-3.7	-1.8
Nc1ncnc2c1ncn2[C@@H]1O[C@H](C(=O)N[C@@H](CCc2ccccc2)C(=O)N2CCN(C(=O)N3CCOCC3)CC2)[C@@H](O)[C@H]1O	-1.9	69.6*	5.2	nt	0.1	73.3*
CCCC(=O)c1ccc2c(c1)OCCO2	-0.7	5.2	5.6	-1.3	-1.5	nt
CC1=NN(c2ccc(S(=O)(=O)O)cc2C)C(=O)C1	9.4	19.6*	1.9	2.1	-2.4	0.8
CCOC(=O)c1ccc(NC(=O)C(=O)NCc2ccc(/C=C(/C#N)C(=O)NCCOC)o2)cc1	4.7	-4.3	-4.6	4.1	3.6	nt
CCc1ccc(NC(=O)Nc2ccc3c(c2)N(C)C(=O)CS3)cc1	0.2	24.5*	3.8	-17.4	4.7	1.4
C[C@@H]1COc2cc(NCCCN3CCOCC3)ccc2S(=O)(=O)N1	-3.4	1.6	-3.0	nt	2.9	nt
COC(=O)CN1CCN(C(=O)c2csc3ccccc23)CC1	5.7	5.4	4.2	nt	nt	nt
NC(=O)COC(=O)c1c2c(nc3ccccc13)CCCCC2	0.8	17.1*	-5.5	2.2	-2.0	3.4
COc1ccccc1NC(=O)c1cc2cc(Br)ccc2cc1O	1.2	42.7*	1.5	26.4	7.7	-2.8
COc1cc(/C=N\NC(=O)c2ccc(-c3ccccc3)cc2)cc(OC)c1OC(C)=O	0.3	22.9*	2.4	-19.3	0.8	2.4
Cc1nc2ccc(NC(=O)[C@H](C)N3C(=O)C4CC=CCC4C3=O)cc2s1 (stereo not given in full)	6.7	1.5	-16.0	0.8	-10.0	nt
Nc1sc2c(c1C(=O)NCCc1ccccc1)CCC2	7.6	5.5	4.2	0.1	-0.4	nt
Cc1ccc2c(c1)=C(c1sc(N(C)c3ccc(O)cc3)nc1O)C(=O)N=2	-1.4	17.4*	19.1	-3.2	-0.7	7.5
Cc1ccc(S(=O)(=O)Nc2c(C)n(C)n(-c3ccccc3)c2=O)cc1C(=O)OC(C)C(=O)N(C)c1ccccc1 (stereo not given)	-0.6	21.2*	0.8	-1.9	2.8	3.4
CSCc1cc(N2CCCC2)nc(-c2ccccc2)n1	-7.1	18.5*	0.9	-3.1	-0.8	3.7
Nc1ncnc2c1ncn2[C@@H]1O[C@H](C(=O)NCCc2ccc(F)cc2)[C@@H](O)[C@H]1O	0.3	23.2*	-0.7	nt	3.8	22.1*
NNC(=O)c1ccc(Cn2cccn2)o1	-0.2	21.1*	3.8	3.2	11.1	-3.7
NC(=O)NN=C1CCC(O)CC1CC(=O)O (stereo not given)	3.5	-6.1	9.6	nt	5.1	nt
O=C(CN1CCN(CN2C(=O)NC3(CCCCCC3)C2=O)CC1)Nc1ccc(F)cc1	1.7	-5.0	2.9	7.9	0.8	nt
Cc1ccc(S(=O)(=O)N2CCN(C(=O)CCC(=O)NCc3ccc(F)cc3)CC2)cc1	0.6	17.8*	5.6	0.1	-3.1	2.4
Cc1cccc(S(=O)(=O)NC(=O)C2(C)CCN2C(=O)c2cccc(F)c2)c1 (stereo not given)	-2.0	0.0	5.3	nt	-1.9	nt
Cc1ccccc1C(=O)Nc1ccc(S(=O)(=O)N2CCN(C)CC2)cc1	-2.6	18.8*	-3.5	1.6	-6.1	-5.3
SMILES	PRMT1 inh	SIAE inh	mABHD4 FP	HTRA1 inhibitor	TCR-CD3 inh	SIAE inh conf
Cc1nn(C)cc1/C=C/C(=O)c1ccc(O)cc1	-0.4	9.9	-1.4	-0.7	3.3	nt
O=C(Nc1ccccc1C(F)(F)F)c1ccsc1	-0.6	-2.6	-7.8	2.0	-4.8	nt
O=C(OCc1ccccc1)N1CCN(C(c2ccnc3ccccc23)c2nnnn2-c2ccc3c(c2)OCCO3)CC1 (stereo not given)	3.9	0.0	-11.5	nt	-0.2	nt
CC(C)[C@H](CO)NC(=O)[C@H]1O[C@@H](n2ccc(=O)[nH]c2=O)[C@H](O)[C@@H]1O	-5.0	69.8*	-2.6	nt	-2.5	55.0*
CC(C)(C)c1ccc(C(=O)N2CCC(C(=O)NCc3ccco3)CC2)cc1	-0.9	17.1*	-2.8	3.3	-11.2	0.7
COc1ccc(O)c(/C=N/NC(=S)NCCc2ccccc2)c1	-1.5	18.3*	7.0	25.9	9.0	9.0
CCCCNC(=O)C(NC(=O)c1ccc2c(c1)OCO2)C(=O)c1ccccc1 (stereo not given)	0.7	4.2	2.0	nt	0.2	nt
